Measured values taken from paper PMC7820547 (iScience, 2021).
Positions count from the first letter of the chain named.

Experiments:
hSHMT2 E98L = target: T1, hSHMT2 E98L (Homo sapiens, UniProt P34897, E98L); test: Surface plasmon resonance binding of Gly-DCA to mutant hSHMT2 E98L; conditions: SPR, 25°C
T1 sequence (P34897 30-504 E98L): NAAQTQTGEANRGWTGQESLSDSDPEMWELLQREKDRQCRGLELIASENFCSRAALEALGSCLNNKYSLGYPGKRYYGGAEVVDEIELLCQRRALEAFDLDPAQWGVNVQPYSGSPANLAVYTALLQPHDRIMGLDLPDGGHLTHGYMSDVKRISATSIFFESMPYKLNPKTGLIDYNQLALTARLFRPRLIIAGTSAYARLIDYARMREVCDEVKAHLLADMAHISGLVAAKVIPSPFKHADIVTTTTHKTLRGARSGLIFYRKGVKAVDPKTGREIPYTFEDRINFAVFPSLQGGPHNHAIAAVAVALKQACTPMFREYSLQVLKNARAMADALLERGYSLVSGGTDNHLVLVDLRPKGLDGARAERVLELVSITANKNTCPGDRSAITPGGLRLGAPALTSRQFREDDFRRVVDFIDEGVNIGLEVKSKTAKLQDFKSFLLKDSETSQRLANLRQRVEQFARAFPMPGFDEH
How it was run: (§1)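 Wild-type or mutant His6-hSHMT2 was captured on an NTA sensor chip in each cycle. Analyte (test compound) was run at 0.8, 0.4, 0.2, 0.1, 0.05 and 0.025 µM in 10 mM HEPES pH 7.5, 200 mM NaCl, 2 mM β-mercaptoethanol, 50 µM PLP, 0.01% Tween 20 and 5% DMSO. Contact 30 s, dissociation 300 s; Scatchard-derived Kd.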

hSHMT1 [1] = target: T2, hSHMT1 (Homo sapiens, UniProt P34896); conditions: ITC, ref Nonaka et al., 2019, cited from earlier work
T2 sequence (P34896 1-483): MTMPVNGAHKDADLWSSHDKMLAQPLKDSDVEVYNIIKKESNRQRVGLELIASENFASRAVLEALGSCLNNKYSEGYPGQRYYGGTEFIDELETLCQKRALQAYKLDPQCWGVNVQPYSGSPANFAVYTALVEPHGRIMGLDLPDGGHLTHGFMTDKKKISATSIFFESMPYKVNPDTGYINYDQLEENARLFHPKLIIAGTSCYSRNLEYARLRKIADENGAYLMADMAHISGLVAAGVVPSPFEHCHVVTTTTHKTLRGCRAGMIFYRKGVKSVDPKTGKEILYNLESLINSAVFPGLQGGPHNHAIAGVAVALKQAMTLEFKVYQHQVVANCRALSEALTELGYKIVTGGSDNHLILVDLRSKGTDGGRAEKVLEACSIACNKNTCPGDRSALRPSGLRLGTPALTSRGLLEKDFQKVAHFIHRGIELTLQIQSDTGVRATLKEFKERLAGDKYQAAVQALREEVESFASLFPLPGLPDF

hSHMT1 WT = target: T3, hSHMT1 WT (Homo sapiens, UniProt P34896); test: Surface plasmon resonance binding of Gly-DCA to hSHMT1 WT
T3 sequence (P34896 1-483): T2 sequence (P34896 1-483)
How it was run: (§2)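 His6-hSHMT1, wild type or point mutant, was captured fresh on an NTA sensor chip each cycle. Contact 30 s, dissociation 300 s; Kd by Scatchard analysis.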

hSHMT2 WT = target: T4, hSHMT2 WT (Homo sapiens, UniProt P34897); test: Surface plasmon resonance binding of Gly-DCA to hSHMT2 WT
T4 sequence (P34897 30-504): T1 sequence (P34897 30-504 E98L) with L69E
How it was run: as §1

hSHMT1 E75L = target: T5, hSHMT1 E75L (Homo sapiens, UniProt P34896, E75L); test: Surface plasmon resonance binding of Gly-DCA to mutant hSHMT1 E75L
T5 sequence (P34896 1-483 E75L): T2 sequence (P34896 1-483) with E75L
How it was run: as §2

hSHMT1 [2] = target: T2, hSHMT1; test: Differential scanning calorimetry; assay type: binding; conditions: DSC, 50 μM Gly-DCA, 18 μM hSHMT1; Tm without ligand 69.6°C
How it was run: (§3)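 Recombinant His6-tagged human enzyme from E. coli BL21(DE3)pLysS, Ni-NTA then gel filtration. Scanned 20 to 110 °C at 1 °C/min in 10 mM HEPES pH 7.5, 0.5 mM EDTA, 2 mM β-mercaptoethanol and 1% DMSO, with 18 µM (1.0 mg/mL) enzyme and 50 µM test compound. hSHMT1 used 100 mM NaCl and no PLP; hSHMT2 used 200 mM NaCl and 50 µM PLP. Non-two-state denaturation model fitted.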

hSHMT2 R425A = target: T6, hSHMT2 R425A (Homo sapiens, UniProt P34897, R425A); test: Surface plasmon resonance binding of Gly-DCA to mutant hSHMT2 R425A; conditions: SPR, 25°C
T6 sequence (P34897 30-504 R425A): T1 sequence (P34897 30-504 E98L) with L69E, R396A
How it was run: as §1

hSHMT1 R402A = target: T7, hSHMT1 R402A (Homo sapiens, UniProt P34896, R402A); test: Surface plasmon resonance binding of Gly-DCA to mutant hSHMT1 R402A; conditions: SPR, 25°C
T7 sequence (P34896 1-483 R402A): T2 sequence (P34896 1-483) with R402A
How it was run: as §2

hSHMT2 [3] = target: T8, hSHMT2 (Homo sapiens, UniProt P34897); test: Isothermal titration calorimetry; assay type: binding
T8 sequence (P34897 30-504): T1 sequence (P34897 30-504 E98L) with L69E
How it was run: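 Purified His6-hSHMT2 (28.9 µM) in the cell was titrated with 300 µM test compound from the syringe at 37 °C, stirring 750 rpm. One small initial injection, then 12 injections at 180 s intervals; thermodynamic parameters were calculated from the titration.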

hSHMT2 [4] = target: T8, hSHMT2; test: Differential scanning calorimetry; assay type: binding; conditions: DSC, 50 μM Gly-DCA, 18 μM hSHMT2, 50 μM PLP; Tm without ligand 65.1°C
How it was run: as §3

hSHMT2 [5] = target: T8, hSHMT2; test: Inhibition assay of Ser-Gly conversion; assay type: biochemical
[6] = ITC, 37°C, pH 7.5, 200 mM NaCl, 50 μM PLP

CC(CCC(=O)NCC(=O)O)C1CCC2C3CCC4CC(O)CCC4(C)C3CC(O)C12C (stereo not shown) [Gly-DCA, glycodeoxycholic acid]
binding affinity for hSHMT2 E98L (hSHMT2 E98L): too weak to quantitate | hSHMT1 ΔG (hSHMT1 [1]; 100 mM NaCl, 0 µM PLP): -7.4 kcal/mol | hSHMT1 ΔH (hSHMT1 [1]; 100 mM NaCl, 0 µM PLP): -2.2 kcal/mol | hSHMT1 −TΔS (hSHMT1 [1]; 100 mM NaCl, 0 µM PLP): -5.2 kcal/mol | hSHMT1 N (stoichiometry, binding ratio) (hSHMT1 [1]): 1.06 | Kd (hSHMT1 [1]; read-out: hSHMT1 Kd, 100 mM NaCl, 0 µM PLP): 5.7 µM | Kd (hSHMT1 WT): 7.6 µM | Kd (hSHMT2 WT): 0.064 µM | Kd (hSHMT1 E75L): 73.5 µM | Tm of hSHMT1 w/ Gly-DCA (hSHMT1 [2]): 78.8 °C | binding affinity for hSHMT2 R425A (hSHMT2 R425A): too weak to quantitate | binding affinity for hSHMT1 R402A (hSHMT1 R402A): too weak to quantitate | Kd (hSHMT2 [3]): 0.25 µM | hSHMT2 N (stoichiometry, binding ratio) (hSHMT2 [3]; ITC, 37°C): 0.83 | hSHMT2 ΔG (hSHMT2 [3]; [6]): -9.4 kcal/mol | hSHMT2 ΔH (hSHMT2 [3]; [6]): -8.6 kcal/mol | hSHMT2 −TΔS (hSHMT2 [3]; [6]): -0.8 kcal/mol | Tm of hSHMT2 w/ Gly-DCA (hSHMT2 [4]): 77.4 °C

C[C@H](CCC(=O)NCCS(=O)(=O)O)[C@H]1CC[C@H]2[C@@H]3CC[C@@H]4C[C@H](O)CC[C@]4(C)[C@H]3CC[C@]12C [Tau-LCA, taurolithocholic acid]
IC50 (hSHMT2 [5]): 2.6 µM
